Series [1] is described as follows: Number of mouse death after 10 mg/kg compound intravenous administration; n=3. It counts as ADME, organism-based. Further details: dose 10 mg/kg, route intravenous. Conditions: in vivo. The essentials:
(§1)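 Result recorded as the number of deaths over the number of animals tested.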

The nature of series [2]: Inhibitory concentration against thrombin (FIIa); n=2.
The nature of series [3]: Inhibitory concentration against coagulation factor X; n=2.
Series [4] in a line: Number of mouse death after 10 mg/kg compound intravenous administration; NT= not tested. Type of series: ADME, organism-based. Details: dose 10 mg/kg, route intravenous. The note with it: in vivo. The essentials:
as §1

The nature of series [5]: Number of mouse death after 10 mg/kg compound intra venous administration; n=3. Details: dose 10 mg/kg. Conditions: in vivo, iv. It counts as ADME, organism-based. The method, boiled down: as §1
The nature of series [6]: Maximum concentration in monkey plasma after 10 mg/kg oral administration at 120 min. Type of series: ADME, organism-based. Details: dose 10 mg/kg, route oral. Conditions: cercopithecidae.
A further series deals with Plasminogen (Homo sapiens, UniProt P00747). In words: Mean inhibitory concentration against plasmin; n=3. The method, boiled down: (§2)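 Ki against each protease (factor Xa, thrombin, plasmin, trypsin), obtained from Dixon plots built at two substrate concentrations; mean of n = 3.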
The nature of series [7]: Mean inhibitory concentration against trypsin; n=3. The essentials:
as §2

Series [8] can be described thus: Mean inhibitory concentration against thrombin; n=3. The essentials:
as §2

A short description of series [9]: Mean inhibitory concentration against coagulation factor X; n=3. The method, boiled down:
as §2

The target of series [10] is Coagulation factor X (Homo sapiens) (UniProt P00742). Conditions: Plasma, at 10 mg/kg.

Structures are written as SMILES.

Sequence of Plasminogen (P00747 97-580 limits assumed): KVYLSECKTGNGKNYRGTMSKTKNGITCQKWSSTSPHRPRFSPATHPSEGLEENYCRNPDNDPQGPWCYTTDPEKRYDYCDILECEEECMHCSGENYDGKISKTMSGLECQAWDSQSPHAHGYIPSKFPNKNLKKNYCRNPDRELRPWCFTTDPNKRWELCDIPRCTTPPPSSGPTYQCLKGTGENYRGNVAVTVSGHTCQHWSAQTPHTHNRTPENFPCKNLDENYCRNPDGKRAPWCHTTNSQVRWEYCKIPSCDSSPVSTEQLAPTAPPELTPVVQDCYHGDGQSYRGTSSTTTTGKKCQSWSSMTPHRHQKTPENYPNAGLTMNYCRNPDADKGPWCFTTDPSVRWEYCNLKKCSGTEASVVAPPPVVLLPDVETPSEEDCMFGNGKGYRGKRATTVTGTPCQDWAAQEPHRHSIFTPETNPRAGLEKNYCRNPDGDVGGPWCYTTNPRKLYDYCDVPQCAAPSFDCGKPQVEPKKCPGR
Sequence of Plasminogen (P00747 581-810 limits assumed): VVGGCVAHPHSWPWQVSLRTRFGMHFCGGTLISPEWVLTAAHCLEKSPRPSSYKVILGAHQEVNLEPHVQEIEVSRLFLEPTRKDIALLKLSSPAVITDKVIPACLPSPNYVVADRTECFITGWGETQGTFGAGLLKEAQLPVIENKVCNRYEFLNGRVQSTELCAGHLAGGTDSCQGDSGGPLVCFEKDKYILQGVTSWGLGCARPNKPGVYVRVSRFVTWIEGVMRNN
Sequence of Coagulation factor X (Homo sapiens) (P00742 41-179 limits assumed): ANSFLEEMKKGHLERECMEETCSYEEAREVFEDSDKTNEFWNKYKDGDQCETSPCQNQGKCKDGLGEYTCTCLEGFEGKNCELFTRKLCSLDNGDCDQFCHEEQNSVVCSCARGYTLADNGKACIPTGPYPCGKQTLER
Sequence of Coagulation factor X (Homo sapiens) (P00742 235-488 limits assumed): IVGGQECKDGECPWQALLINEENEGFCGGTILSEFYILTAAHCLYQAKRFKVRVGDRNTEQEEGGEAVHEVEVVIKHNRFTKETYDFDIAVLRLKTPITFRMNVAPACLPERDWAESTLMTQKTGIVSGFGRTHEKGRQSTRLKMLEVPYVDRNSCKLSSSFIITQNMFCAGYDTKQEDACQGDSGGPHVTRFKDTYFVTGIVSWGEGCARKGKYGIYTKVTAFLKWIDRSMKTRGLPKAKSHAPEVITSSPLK

By IC50 is commonly meant the concentration needed to halve the response being measured. Regarding `Cl.Cl.N=C(N)N1CCc2ccc(OCC3CCN(c4ccnc5ccccc45)CC3)cc2C1`, in series [1], the Mortality stood at 3. Moreover, the IC50 in series [2] is greater than 10 µM; in series [3], 0.4 µM.
`N=C(N)N1CCc2ccc(OCC3CCNCC3)cc2C1`: the results for the IC50 in [2] and in series [3] were greater than 10 µM and 3 µM, respectively.
In turn, `Cl.Cl.Cl.N=C(N)N1CCc2ccc(OCC3CCN(Cc4ccncc4)CC3)cc2C1` yielded a Mortality in [4] of 3. For the same compound, the figures for the IC50 in series [2] and in series [3] were greater than 10 µM and 0.8 µM, respectively.
For `Cc1cc(N2CCC(COc3ccc4c(c3)CN(C(=N)N)CC4)(C(=O)O)CC2)ccn1.Cl.Cl`, in [5], the Mortality amounted to 0. Moreover, the IC50 in [2] was greater than 10 µM; in [3] it was 0.2 µM.
As usually defined, the Cmax is the peak of the concentration-time curve. Usually Ki stands for a dissociation constant, usually derived from enzyme kinetics or from competition with a known ligand. In the case of `N=C(N)N1CCc2ccc(OCC3(C(=O)O)CCN(c4ccncc4)CC3)cc2C1.O=S(O)O`, the Cmax in series [6] is 0.391 µg/mL. The Ki at Plasminogen was 78.2 µM; in series [7], 13.6 µM; in [8], greater than 100 µM; in [9], 0.019 µM.
`CC(=N)N1CCC(Oc2ccc(C(Cc3ccc4cc[n+](C(=N)N)cc4c3)C(=O)O)cc2)C1` (stereo not drawn): the results for the Ki (on Plasminogen; in [7]; in series [8]) were 23 µM, 0.62 µM and greater than 100 µM, respectively.
`Cl.Cl.N=C(N)N1CCc2ccc(OCC3(C(=O)O)CCN(c4ccncn4)CC3)cc2C1` came in with a Mortality in series [5] of 0. In addition, the figures for the IC50 in series [2] and in series [3] were greater than 10 µM and 0.1 µM, respectively.
Turning to `COC(=O)c1cnccc1N1CCC(COc2ccc3c(c2)CN(C(=N)N)CC3)CC1.Cl.Cl`, the Mortality in series [1] came out at 3. The IC50 is greater than 10 µM in [2] and 0.2 µM in series [3].
`N=C(N)N1CCc2ccc(OCC3CCN(Cc4ccccn4)CC3)cc2C1`: the IC50 is greater than 10 µM in series [2] and 1 µM in series [3].
Turning to `Cl.Cl.N=C(N)N1CCc2ccc(OCC3CCN(c4ccncc4)CC3)cc2C1`, in series [1], the Mortality stood at 3. For the same compound, the IC50 in series [2] was greater than 10 µM; in [3], 0.06 µM.
One may read the inhibition as the percentage by which the read-out fell short of the control. The compound `N=C(N)N1CCc2ccc(OCC3(C(=O)O)CCN(c4ccncc4)CC3)cc2C1` returned an inhibition in series [10] of 41%.
Take `CC(=N)N1CCC(COc2ccc3c(c2)CN(C(=N)N)CC3)CC1.Cl.Cl`: the Mortality in [1] stood at 3. Moreover, the IC50 was greater than 10 µM in series [2] and 0.5 µM in series [3].
Compound `Cl.Cl.N=C(N)N1CCc2ccc(OCC3(C(=O)O)CCN(c4ccncc4)CC3)cc2C1` yielded a Mortality in series [5] of 0. The same compound had an IC50 in [2] greater than 10 µM.
In series [1], `CCOC(=O)CCc1cnccc1N1CCC(COc2ccc3c(c2)CN(C(=N)N)CC3)CC1.Cl.Cl` showed a Mortality of 3. Moreover, the IC50 is greater than 10 µM in [2] and 0.2 µM in [3].
Turning to `Cl.Cl.N=C(N)N1CCc2ccc(OCC3CCN(c4ccncc4CCC(=O)O)CC3)cc2C1`, the Mortality in series [5] was found to be 0. The values for the IC50 in [2] and in series [3] were greater than 10 µM and 0.2 µM, respectively.
For `CCOC(=O)C1(COc2ccc3c(c2)CN(C(=N)N)CC3)CCN(c2ccncc2)CC1.Cl.Cl`, in that order: 3, greater than 10 µM and 0.08 µM.
Turning to `Cl.Cl.N=C(N)N1CCc2ccc(OCC3CCN(c4ccncc4C(=O)O)CC3)cc2C1`, in [1], the Mortality worked out at 0. Moreover, the results for the IC50 in [2] and in series [3] were greater than 10 µM and 2 µM, respectively.

For the origin of these results see ChEMBL document CHEMBL1145217, “Discovery of novel tetrahydroisoquinoline derivatives as potent and selective factor Xa inhibitors” (Bioorg Med Chem Lett, 2005).
